Reference: ChEMBL document CHEMBL1152810, “Microwave synthesis and evaluation of phenacylhomoserine lactones as anticancer compounds that minimally activate quorum sensing pathways in Pseudomonas aeruginosa” (J Med Chem, 2009)

Legend:
[1] = test system: NCI-H630; test: Cytotoxicity against 5FU-resistant human NCI-H630 cells after 5 days by SRB assay; format: functional, cell-based; conditions: NCI-H630, 120 h
Outline: (§1)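 Cells grown in phenol-red-free RPMI-1640 with 10% dialyzed FBS and no antibiotics, at 37 °C and 5% CO₂. H630-1 was kept in 1 µM 5-FU until 1 week before use. Compounds were dried from EtOH (10× final) into wells, in duplicate or quadruplicate. Seeding per well: H630 2×10³, H630-1 4×10³, PC3 2×10³. After 5 days, cells were TCA-fixed, stained with 0.4% SRB, dye dissolved in Tris, OD570 read.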

[2] = test system: PC-3; test: Cytotoxicity against human PC3 cells after 5 days by SRB assay; format: functional, cell-based; conditions: PC-3, 120 h; outline: as §1
[3] = test system: NCI-H630; test: Cytotoxicity against human NCI-H630 cells after 5 days by SRB assay; format: functional, cell-based; conditions: NCI-H630, 120 h; outline: as §1
[4] = test system: Pseudomonas aeruginosa; test: Toxicity assessed as activation of quorum sensing signalling in Pseudomonas aeruginosa MW1 carrying (lasI-,rhlI-) pUM15 containing rsa::gfp fusion gene at 33 uM by LasR-dependent green fluorescence protein reporter assay; format: organism-based; conditions: in vivo
[5] = test system: Pseudomonas aeruginosa; test: Toxicity assessed as activation of quorum sensing signalling in Pseudomonas aeruginosa MW1 carrying (lasI-,rhlI-) pUM15 containing rsa::gfp fusion gene at 0.3 uM by LasR-dependent green fluorescence protein reporter assay; format: organism-based; conditions: in vivo

Compound	IC50 [1] [µM]	IC50 [2] [µM]	IC50 [3] [µM]	Activity [4]	Activity [5]
O=C(CC(=O)c1ccccc1)N[C@H]1CCOC1=O	> 100	> 100	> 100		
O=C(CCCCCCCCCCCc1ccccc1)N[C@H]1CCOC1=O	> 100	> 100	> 100		
O=C(CC(=O)N[C@H]1CCOC1=O)Cc1ccccc1	> 100	> 100	> 100		
O=C(CCCCCCCCCCc1ccccc1)N[C@H]1CCOC1=O	66	66	70		
O=C(CCCCCCCc1ccccc1)CC(=O)N[C@H]1CCOC1=O	10	2	42		
O=C(CCCCCCCCCc1ccccc1)N[C@H]1CCOC1=O	> 100	75	> 100		
O=C(CCCCCCCCc1ccccc1)CC(=O)N[C@H]1CCOC1=O	10	4	11		
O=C(CCCCCc1ccccc1)N[C@H]1CCOC1=O	> 100	> 100	> 100		
O=C(CCCCCCc1ccccc1)CC(=O)N[C@H]1CCOC1=O	27	9	65		
O=C(CCCCCCCCCCc1ccccc1)CC(=O)N[C@H]1CCOC1=O	14	2	23	Non-toxic	
O=C(CCCCCCCCCc1ccccc1)CC(=O)N[C@H]1CCOC1=O	13	4	16	Non-toxic	
O=C(CCCCc1ccccc1)CC(=O)N[C@H]1CCOC1=O	80	83	> 100		
O=C(CCCCCc1ccccc1)CC(=O)N[C@H]1CCOC1=O	24	9	44		
O=C(CCc1ccccc1)N[C@H]1CCOC1=O	> 100	> 100	> 100		
O=C(CCCCCCCCc1ccccc1)N[C@H]1CCOC1=O	> 100	67	> 100		
O=C(CCCc1ccccc1)N[C@H]1CCOC1=O	> 100	> 100	> 100		
O=C(CCc1ccccc1)CC(=O)N[C@H]1CCOC1=O	> 100	> 100	> 100		
O=C(CCCCCCCc1ccccc1)N[C@H]1CCOC1=O	> 100	85	> 100		
O=C(CCCCc1ccccc1)N[C@H]1CCOC1=O	> 100	> 100	> 100		
O=C(Cc1ccccc1)N[C@H]1CCOC1=O	> 100	> 100	> 100		
CCCCCCCCCC(=O)CC(=O)N[C@H]1CCOC1=O	12	5	34		Toxic
O=C(CCCCCCc1ccccc1)N[C@H]1CCOC1=O	> 100	> 100	> 100		
O=C(CCCc1ccccc1)CC(=O)N[C@H]1CCOC1=O	> 100	> 100	> 100		
O=C(CCCCCCCCCc1ccccc1)CC(=O)N[C@@H]1CCOC1=O	> 100	> 100	> 100		
O=C(CCCCCCCCCCCc1ccccc1)CC(=O)N[C@H]1CCOC1=O	27	4	33	Non-toxic	
